These results are taken from ChEMBL document CHEMBL4406901, “Synthesis, 3D-structure and stability analyses of NRPa-308, a new promising anti-cancer agent” (Bioorg Med Chem Lett, 2019).

Data set [1] relates to MDA-MB-231. In words: Antiproliferative activity against human MDA-MB-231 cells expressing NRP1 assessed as cell viability measured after 48 hrs by MTT assay. It counts as functional, cell-based. The following applies: MDA-MB-231, 48 h.
The subject of data set [2] is BT-549. In words: Antiproliferative activity against human BT549 cells expressing NRP1 assessed as cell viability measured after 72 hrs by MTT assay. It counts as functional, cell-based. The conditions noted are these: BT-549, 72 h.
Data set [3] in a line: Retention time of compound in human BT549 cells at 2 uM incubated at 37 degree C measured after 3 days by HPLC analysis. The data set is classed as ADME, cell-based. The following applies: bt-549, 72 h. The method in brief: (§1)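 MDA-MB-231 or BT-549 breast cancer cells were cultured with […] of compound for three days at 37 °C. Supernatant was analysed by HPLC. Cells were then washed and lysed with methanol, and the intracellular compound was measured by quantitative HPLC dosage, giving mol per sample.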

Data set [4] deals with BT-549. As to the kind of experiment: Antiproliferative activity against human BT549 cells expressing NRP1 assessed as cell viability measured after 48 hrs by MTT assay. It counts as functional, cell-based. The conditions noted are these: BT-549, 48 h.
Data set [5] relates to MDA-MB-231. In words: Antiproliferative activity against human MDA-MB-231 cells expressing NRP1 assessed as cell viability measured after 72 hrs by MTT assay. The data set is classed as functional, cell-based. The following applies: MDA-MB-231, 72 h.
Data set [6] is described as follows: Retention time of compound in human MDA-MB-231 cell lysates at 2 uM incubated at 37 degree C measured after 3 days by HPLC analysis. The data set is classed as ADME, subcellular, Lysate. The conditions noted are these: mda-mb-231, 72 h. The method in brief: as §1
The nature of data set [7]: Drug uptake in human MDA-MB-231 cells at 2 uM incubated at 37 degree C measured after 3 days by HPLC analysis. The following applies: mda-mb-231, 72 h. The data set is classed as ADME, cell-based. A digest of the protocol:
as §1

Data set [8] concerns MDA-MB-231. As to the kind of experiment: Antitumour activity against human MDA-MB-231 cells xenografted in nude mouse assessed as reduction in tumour growth at 50 mg/kg, po administered every 3 days for 20 days and measured 3 times a week by caliper method relative to control. The following applies: MDA-MB-231, po, read-out: TGI.
Data set [9] is described as follows: Retention time of compound in pH 7.4 at 1 mg incubated at 37 degree C by HPLC analysis. It counts as physicochemical. The method in brief: (§2)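 Compound held in aqueous buffers at pH 0.9, 7.4 and 8.4 at 25 °C or 37 °C for up to 16 days; the chromatographic profile was followed by HPLC.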
Data set [10] is described as follows: Retention time of compound in human MDA-MB-231 cells at 2 uM incubated at 37 degree C measured after 3 days by HPLC analysis. The data set is classed as ADME, cell-based. The conditions noted are these: mda-mb-231, 72 h. A digest of the protocol:
as §1

The nature of data set [11]: Chemical stability of compound in DMSO/aqueous buffer at 1 mg at pH 0.9 to 8.4 incubated at 25 degree C and measured upto 16 days by HPLC analysis. The data set is classed as physicochemical. The following applies: read-out: Stability. The method in brief: as §2
Data set [12] is described as follows: Chemical stability of compound in DMSO/aqueous buffer at 1 mg at pH 0.9 to 8.4 incubated at 37 degree C and measured upto 16 days by HPLC analysis. The conditions noted are these: read-out: Stability. The data set is classed as physicochemical. The method in brief:
as §2

Data set [13] can be described thus: Retention time of compound at in pH 8.4 at 1 mg incubated at 37 degree C by HPLC analysis. The data set is classed as physicochemical. The method in brief: as §2
Data set [14] is described as follows: Retention time of compound at 1mg measured immediately by HPLC analysis. The data set is classed as physicochemical.
Data set [15] can be described thus: Retention time of compound in pH 0.91 at 1 mg incubated at 37 degree C by HPLC analysis. The data set is classed as physicochemical. A digest of the protocol: as §2
Data set [16] is described as follows: Retention time of compound in human BT549 cell lysates at 2 uM incubated at 37 degree C measured after 3 days by HPLC analysis. It counts as ADME, subcellular, Lysate. The following applies: bt-549, 72 h. The method in brief:
as §1

The nature of data set [17]: Drug uptake in human BT549 cells at 2 uM incubated at 37 degree C measured after 3 days by HPLC analysis. It counts as ADME, cell-based. The following applies: bt-549, 72 h. The method in brief: as §1

SMILES strings stand for the structures.

Take `CCOc1ccccc1NC(=O)c1ccc(C)c(S(=O)(=O)Nc2ccc(C)cc2)c1`: the IC50 in the data set with MDA-MB-231 [1] was determined as 4900 nM; with BT-549 [2], 100 nM; with BT-549 [4], 2100 nM; in the data set on MDA-MB-231 [5], 200 nM. In addition, the Retention_time worked out at 4.05 min in data set [3]; 4.025 min in [6]; 4.067 min in [9]; 4.492 min in [10]; 4.05 min in data set [13]; 4.075 min in data set [14]. The Retention_time in data set [15] was determined as 4.058 min; in [16], 3.992 min. Also, the Drug uptake in [7] was 5.14 nmol; in data set [17], 1.4 nmol. Besides, the inhibition in vivo at 50 mg/kg in the data set on MDA-MB-231 [8] is over 60%. The remaining at 384 h in data set [11] and in data set [12] was 100% in each case.

Consider `CCN(CC)CCNC(=O)c1c(C)[nH]c(/C=C2\C(=O)Nc3ccc(F)cc32)c1C` [SUNITINIB], for which the IC50 in the data set with MDA-MB-231 [1] was 2600 nM; in the data set on BT-549 [2], 3500 nM; with BT-549 [4] it was 2200 nM; in the data set on MDA-MB-231 [5], 3700 nM.
